The list is not random: actives were taken first. Their share in the collection is about 2.1%.
FAS-TE inh: FAS thioesterase domain inhibitors, primary screen, biochemical, fluorescence intensity, uHTS; Fatty acid synthase (Homo sapiens), P49327; recombinant FAS-TE, OMFH fluorogenic substrate, fluorescence endpoint; inhibition, % at 15 µM; actives 0.67% (n = 360,000);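 active = compounds whose normalised, plate-corrected inhibition of enzyme fluorescence in the single-dose primary screen is 50% or more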;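 also: 0% = DMSO with enzyme and 100% = substrate without enzyme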
Calpain2 inh: inhibitors of pig calpain II, primary screen, biochemical, fluorogenic peptide substrate, 1536-well; inhibition, % at 16 µM; actives 0.37% (n = 220,000); AID 1236, 2008; purified calpain II, 30 min;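 active = inhibition above about 50%, limit read from the data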
Runt-SMMHC FRET: inhibitors of RUNX1 Runt–CBFb-SMMHC binding, primary screen, biochemical, FRET, Cerulean-Runt, Venus-CBFb-SMMHC, uHTS | Runt-related transcription factor 1 (Homo sapiens) + Core-binding factor subunit beta … | Cerulean-Runt/Venus-CBFb-SMMHC FRET ratio 530/480, 1 h | inhibition, % at 20 µM | actives 0.74% (n = 220,000);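 active = mean inhibition across duplicate retests at 20 µM reaching about 50%, limit read from the data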;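 also: 0% = DMSO wells and 100% = wells with excess untagged CBFb-SMMHC; inhibitors lower the FRET ratio by blocking Runt binding to CBFb-SMMHC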
Target sequence (Q01196 whole entry, looked up): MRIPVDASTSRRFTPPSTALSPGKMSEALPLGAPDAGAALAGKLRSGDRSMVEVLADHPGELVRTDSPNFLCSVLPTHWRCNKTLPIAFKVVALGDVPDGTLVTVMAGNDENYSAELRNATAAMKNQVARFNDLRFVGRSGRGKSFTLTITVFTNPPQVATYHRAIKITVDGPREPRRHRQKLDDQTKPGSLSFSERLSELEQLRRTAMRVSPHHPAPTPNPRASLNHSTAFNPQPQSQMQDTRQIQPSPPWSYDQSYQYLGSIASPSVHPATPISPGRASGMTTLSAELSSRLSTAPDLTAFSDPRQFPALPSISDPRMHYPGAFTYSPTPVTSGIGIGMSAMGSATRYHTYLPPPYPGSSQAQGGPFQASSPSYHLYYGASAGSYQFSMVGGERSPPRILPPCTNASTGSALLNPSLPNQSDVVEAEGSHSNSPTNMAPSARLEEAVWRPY
Target sequence (Q13951 whole entry, looked up): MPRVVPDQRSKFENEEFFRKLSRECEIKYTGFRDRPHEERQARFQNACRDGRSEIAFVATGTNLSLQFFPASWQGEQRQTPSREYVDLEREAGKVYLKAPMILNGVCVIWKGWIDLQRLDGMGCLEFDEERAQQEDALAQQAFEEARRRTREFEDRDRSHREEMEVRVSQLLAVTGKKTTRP
Runt-CBFb FRET: inhibitors of RUNX1 Runt–CBFb binding, primary screen, biochemical, FRET, Cerulean-Runt, Venus-CBFb, uHTS | Runt-related transcription factor 1 (Homo sapiens) + Core-binding factor subunit beta … | Cerulean-Runt/Venus-CBFb FRET ratio 530/480, 1 h | inhibition, % at 20 µM | actives 0.46% (n = 220,000) | AID 1496, 2009;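 active = inhibition over about 50% at 20 µM in the single-dose screen, limit read from the data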;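 also: 0% = DMSO wells and 100% = excess unlabeled CBFb competitor control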
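Buffer or medium: Tris pH 7.5 buffer with BSA. Assay system: Cerulean-labeled Runt domain protein. Amount: each fluorescent fusion protein 100 nM. Read-out basis: loss of energy transfer signal. Incubation: 1 h compound exposure, room temperature. Probe or stimulus: Venus-CBFb binding partner, 100 nM. Detection: FRET, excitation 422 nm, emission at 530 and 480 nm.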
RanGTP-Impb inh: inhibitors of RanGTP-importin-beta interaction, primary screen, biochemical, FRET, CFP-Ran, YFP-importin-beta, homogeneous; Ran GTPase (GTP-bound) - importin-beta complex; cell-free CFP-Ran/YFP-importin-beta FRET ratio; inhibition, % (concentration not given with the values); actives 1.1% (n = 300,000); AID 2216, 2009;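 active = more than half of the replicate wells show a fall in the fluorescence ratio signal beyond about 16%, limit read from the data, passing the limit was not always enough; inconclusive = exactly half of the replicate wells pass the set limit; inactive = fewer than half of replicates pass the limit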;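 also: 0% = DMSO wells and 100% = Ran loaded with GDP instead of GTP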
Starred values were filed as active, the others as inactive; ? = inconclusive; nt = not tested or not shown.

SMILES	FAS-TE inh	Calpain2 inh	Runt-SMMHC FRET	Runt-CBFb FRET	RanGTP-Impb inh
C[C@@H]1CN=C2N(CCNC(=O)CCC3CCCCC3)[C@H](Cc3ccc(O)cc3)CN21	-10	6	5	3	-2
C(=C\c1nccc2c1[nH]c1ccccc12)/c1ccccc1	18	-262	80*	22	8
CCOC(=O)CN(C(=O)COc1nc(-c2ccccc2)cc(C)c1C#N)c1ccc(C)cc1	49	-50	4	-3	1
CC(=Nc1cccc(O)c1)c1sc2ccccc2c1O	-7	-23	15	8	29*
O=C(CCSc1ccccc1)NNC(=O)c1ccccc1F	-4	nt	nt	nt	-1
CCN(CC)S(=O)(=O)c1ccc(C(=O)OC2CCCCC2CN(C)C)cc1 (centres undefined)	-8	4	4	0	26*
CCSc1nnc2ccc(-c3ccc(OC)c(OC)c3)nn12	1	nt	nt	nt	3
C=CCn1c(N)c(C(=O)Nc2cccc(C)c2)c2nc3ccccc3nc21	24	-68	8	6	22*
CC1CCCCC1NC(=O)C1CCN(S(=O)(=O)c2cccc3nonc23)CC1 (centres undefined)	-13	nt	nt	nt	-1
O=S(=O)(NN1CCOCC1)c1cc(Cl)cc(Cl)c1O	0	nt	nt	nt	-1
Cc1ccc(C(=O)N2CCN(S(=O)(=O)c3ccc(C(C)C)cc3)CC2)s1	32	nt	nt	nt	4
CCCCCCCCCn1c2c(c(=N)c3c1CCC3)CCCC2	11	58*	4	2	3
Cc1ccc(N2CC(O)Cn3c2nc2c3c(=O)[nH]c(=O)n2C)cc1 (centres undefined)	-7	nt	nt	nt	-1
Cn1cc(/C=C(\C#N)C(=O)Nc2ncc(Cc3cccc(Cl)c3)s2)c2ccccc21	nt	-62	-142	-387	-115
Cc1nn(C(=O)c2ccco2)c(C)c1Sc1ccccc1	12	-31	-2	53*	6
COc1ccc(OCC(=O)Nc2cccc(-c3nc4ccccc4[nH]3)c2)cc1	8	15	2	-2	31*
CCCn1c(=N)c(S(=O)(=O)c2ccc(F)cc2)cc2c(=O)n3ccccc3nc21	21	nt	nt	nt	176*
CC(OC(=O)Nc1ccccc1)C(=O)OC1CCCCC1 (centres undefined)	3	nt	nt	nt	nt
O=c1oc2ccccc2cc1-c1ccc(O)cc1O	-9	1	0	-3	2
Cc1ccc(C(=O)O)cc1-n1c(C)cc(C=O)c1C	-6	-30	90*	23	2
O=C(Nc1cccc(C(F)(F)F)c1)c1cccnc1NCCO	-1	nt	nt	nt	-2
O=C(/C=C/c1c(F)cccc1Cl)c1ccc(F)cc1	8	-15	-1	1	-5
Cc1cc(C)cc(NC(=O)C(=O)NCCc2c[nH]c3ccccc23)c1	18	65*	4	3	-4
COc1cc(SSc2cc(OC)cc([N+](=O)[O-])c2N)c(N)c([N+](=O)[O-])c1	0	-2	64*	41	-12
CCCCCCCCc1nc(SC(C)C(=O)O)n[nH]1 (centres undefined)	-2	-6	0	-2	3
CN(CC(=O)Nc1ccccc1Br)C(=O)C1CCN(C(=O)c2ccc(Cl)cc2)CC1	-5	nt	nt	nt	9
Cn1cc(/C=C2/SC(=O)N(c3ccccc3)C2=O)c2ccccc21	-10	-70	-55	-12	1
Cc1ccc(C=Nc2cccnc2N)cc1	-6	-1	52	33	14
CC12CCC(C/C1=N\N=C1\NC(=O)/C(=C\c3ccc(Cl)cc3)S1)C2(C)C (centres undefined)	30	-15	-8	-4	-1
